Measured values: ChEMBL document CHEMBL1146325, “Synthesis and antibacterial activities of new quinolone derivatives utilizing 1-azabicyclo[1.1.0]butane” (2007)
≈ marks a conversion by molar mass, not a printed value.

Tests used:
Assay type in all cases: functional
[1] = system: Staphylococcus aureus; test: Antibacterial activity against quinoline-susceptible methicillin-resistant Staphylococcus aureus by agar dilution method
Procedure, shortened: (§1)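 Read-out is the minimum inhibitory concentration (MIC), found by a conventional agar dilution procedure.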

[2] = system: Staphylococcus aureus; test: Antibacterial activity against quinoline-intermediate methicillin-resistant Staphylococcus aureus by agar dilution method; procedure, shortened: as §1
[3] = system: Staphylococcus aureus; test: Antibacterial activity against quinoline-resistant methicillin-resistant Staphylococcus aureus by agar dilution method; procedure, shortened: as §1
[4] = system: Enterococcus faecalis; test: Antibacterial activity against Enterococcus faecalis by agar dilution method
Procedure, shortened: (§2)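 Read-out is the minimum inhibitory concentration (MIC), determined by a conventional agar dilution procedure against a panel of Gram-positive and Gram-negative bacteria.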

[5] = system: Streptococcus pneumoniae; test: Antibacterial activity against Streptococcus pneumoniae by agar dilution method; procedure, shortened: as §2
[6] = system: Moraxella catarrhalis; test: Antibacterial activity against Moraxella catarrhalis by agar dilution method; procedure, shortened: as §2
[7] = system: Haemophilus influenzae; test: Antibacterial activity against Haemophilus influenzae by agar dilution method; procedure, shortened: as §2
[8] = system: Escherichia coli; test: Antibacterial activity against Escherichia coli without AcrAB efflux system by agar dilution method
[9] = system: Escherichia coli; test: Antibacterial activity against Escherichia coli with AcrAB efflux system by agar dilution method
[10] = system: Pseudomonas aeruginosa; test: Antibacterial activity against Pseudomonas aeruginosa by agar dilution method; procedure, shortened: as §2

Row | SMILES | MIC [1] | MIC [2] | MIC [3] | MIC [4] | MIC [5] | MIC [6] | MIC [7] | MIC [8] | MIC [9] | MIC [10]
1 | COc1ccc(NC2CN(c3c(F)cc4c(=O)c(C(=O)O)cn(C5CC5)c4c3F)C2)cc1 | 0.031 mg/L (≈ 0.0702 µM) | 0.25 mg/L (≈ 0.566 µM) | 16 mg/L (≈ 36.2 µM) | 0.25 mg/L (≈ 0.566 µM) | 0.063 mg/L (≈ 0.143 µM) | 0.031 mg/L (≈ 0.0702 µM) | ≤ 0.008 mg/L | 0.031 mg/L (≈ 0.0702 µM) | 0.25 mg/L (≈ 0.566 µM) | 4 mg/L (≈ 9.06 µM)
2 | O=C(O)c1cn(C2CC2)c2c(F)c(N3CC(Nc4ccc(Cl)cc4)C3)c(F)cc2c1=O | 0.063 mg/L (≈ 0.141 µM) | 1 mg/L (≈ 2.24 µM) | 16 mg/L (≈ 35.9 µM) | 1 mg/L (≈ 2.24 µM) | 0.5 mg/L (≈ 1.12 µM) | 0.063 mg/L (≈ 0.141 µM) | ≤ 0.008 mg/L | 0.125 mg/L (≈ 0.28 µM) | 1 mg/L (≈ 2.24 µM) | > 16 mg/L
3 | Cn1nnnc1Sc1c(F)cc2c(=O)c(C(=O)O)cn(C3CC3)c2c1F | 16 mg/L (≈ 42.2 µM) | > 16 mg/L | > 16 mg/L | > 16 mg/L | > 16 mg/L | 4 mg/L (≈ 10.5 µM) | 0.125 mg/L (≈ 0.33 µM) | 1 mg/L (≈ 2.64 µM) | 16 mg/L (≈ 42.2 µM) | > 16 mg/L
4 | O=C(O)c1cn(C2CC2)c2c(F)c(N3CC(N(Cc4ccccc4)Cc4ccccc4)C3)c(F)cc2c1=O | > 64 mg/L | > 64 mg/L | > 64 mg/L | > 64 mg/L | > 64 mg/L | > 64 mg/L | 8 mg/L (≈ 15.5 µM) | 64 mg/L (≈ 124 µM) | > 64 mg/L | > 64 mg/L
5 | O=C(O)c1cn(C2CC2)c2c(F)c(N3CC(Nc4ccccc4)C3)c(F)cc2c1=O | 0.016 mg/L (≈ 0.0389 µM) | 0.5 mg/L (≈ 1.22 µM) | 32 mg/L (≈ 77.8 µM) | 0.25 mg/L (≈ 0.608 µM) | 0.25 mg/L (≈ 0.608 µM) | 0.016 mg/L (≈ 0.0389 µM) | ≤ 0.008 mg/L | 0.031 mg/L (≈ 0.0754 µM) | 0.25 mg/L (≈ 0.608 µM) | 4 mg/L (≈ 9.72 µM)
6 | Cn1nnnc1SC1CN(c2c(F)cc3c(=O)c(C(=O)O)cn(C4CC4)c3c2F)C1 | 0.125 mg/L (≈ 0.288 µM) | 2 mg/L (≈ 4.6 µM) | > 32 mg/L | 1 mg/L (≈ 2.3 µM) | 2 mg/L (≈ 4.6 µM) | 0.063 mg/L (≈ 0.145 µM) | < 0.008 mg/L | 0.125 mg/L (≈ 0.288 µM) | 1 mg/L (≈ 2.3 µM) | 8 mg/L (≈ 18.4 µM)
7 | O=C(O)c1cn(C2CC2)c2c(F)c(N3CC(Sc4ncccn4)C3)c(F)cc2c1=O | 0.063 mg/L (≈ 0.146 µM) | 1 mg/L (≈ 2.32 µM) | 32 mg/L (≈ 74.3 µM) | 0.25 mg/L (≈ 0.581 µM) | 1 mg/L (≈ 2.32 µM) | 0.063 mg/L (≈ 0.146 µM) | ≤ 0.008 mg/L | 1 mg/L (≈ 2.32 µM) | 1 mg/L (≈ 2.32 µM) | 8 mg/L (≈ 18.6 µM)
8 | Cc1ccc(SC2CN(c3c(F)cc4c(=O)c(C(=O)O)cn(C5CC5)c4c3F)C2)cc1 | 2 mg/L (≈ 4.52 µM) | 32 mg/L (≈ 72.3 µM) | > 32 mg/L | 16 mg/L (≈ 36.2 µM) | 32 mg/L (≈ 72.3 µM) | 2 mg/L (≈ 4.52 µM) | 0.25 mg/L (≈ 0.565 µM) | 32 mg/L (≈ 72.3 µM) | 32 mg/L (≈ 72.3 µM) | > 32 mg/L
